Assay results pooled from the literature.
Protocols differ between the studies behind these lines.
Read-out: cell growth or viability

Structure (SMILES) | cell line | test | setting | CC50
N#Cc1nc(-c2ccccc2)oc1N1CCCC1CO (centres unmarked) | HFF | ATP luminescence | – | > 150 µM
O=C(CN1C(=O)Cc2c([nH]c3ccc(Br)cc23)-c2ccc(Cl)cc21)NCCN1CCCCC1 | J774 | WST-1 | 24 h | ≤ 10 µM
Nc1ccn(C[C@@H](CO)OCP(=O)(O)O)c(=O)n1 | HFF | ATP luminescence | 14 days | 60 µM
Nc1nc(O)c2ncn(COC(CO)CO)c2n1 | HFF | ATP luminescence | – | > 150 µM
CN(C)c1ccc(C(=C2C=CC(=[N+](C)C)C=C2)c2ccc(N(C)C)cc2)cc1 | J774 | ATP luminescence | 72 h | 4.91 µM
O=c1[nH]c2sc3c(c2c(=O)n1O)CCN(Cc1ccccc1)C3 | HFF | MTS | 7 days | > 50 µM
NCCNC(=O)CN1C(=O)Cc2c([nH]c3ccc(Br)cc23)-c2ccc(Cl)cc21 | J774 | WST-1 | 24 h | ≥ 100 µM
O=c1[nH]c2cc(-c3ccc(Cl)cc3)sc2c(=O)n1O | HFF | MTS | 7 days | > 50 µM
NCCCCNC(=O)CN1C(=O)Cc2c([nH]c3ccc(Br)cc23)-c2ccc(Cl)cc21 | J774 | WST-1 | 24 h | ≥ 100 µM
O=c1[nH]c2sc(-c3ccc(Cl)cc3)cc2c(=O)n1O | HFF | MTS | 7 days | > 50 µM
Cc1ccc(S(=O)(=O)c2nc(S(=O)(=O)NCc3ccccc3)sc2Cl)cc1 | HFF | ATP luminescence | – | 106 µM
